Test results reported in ChEMBL document CHEMBL1944607, “7-Substituted-pyrrolo[3,2-d]pyrimidine-2,4-dione derivatives as antagonists of the transient receptor potential ankyrin 1 (TRPA1) channel: a promising approach for treating pain and inflammation” (Bioorg Med Chem, 2012).
The source made the active and inactive calls. No cut-off for these calls is given here.

How the values were obtained:
[1] = target: Transient receptor potential cation channel subfamily A member 1 (Rattus norvegicus) (UniProt Q6RI86); assay: Antagonist activity at Sprague-Dawley rat TRPA1 expressed in rat DRG neurons assessed as inhibition of acrolein-induced calcium influx at 30 uM after 40 mins by fluorescence analysis; assay type: functional
Transient receptor potential cation channel subfamily A member 1 (Rattus norvegicus), sequence (Q6RI86 whole entry): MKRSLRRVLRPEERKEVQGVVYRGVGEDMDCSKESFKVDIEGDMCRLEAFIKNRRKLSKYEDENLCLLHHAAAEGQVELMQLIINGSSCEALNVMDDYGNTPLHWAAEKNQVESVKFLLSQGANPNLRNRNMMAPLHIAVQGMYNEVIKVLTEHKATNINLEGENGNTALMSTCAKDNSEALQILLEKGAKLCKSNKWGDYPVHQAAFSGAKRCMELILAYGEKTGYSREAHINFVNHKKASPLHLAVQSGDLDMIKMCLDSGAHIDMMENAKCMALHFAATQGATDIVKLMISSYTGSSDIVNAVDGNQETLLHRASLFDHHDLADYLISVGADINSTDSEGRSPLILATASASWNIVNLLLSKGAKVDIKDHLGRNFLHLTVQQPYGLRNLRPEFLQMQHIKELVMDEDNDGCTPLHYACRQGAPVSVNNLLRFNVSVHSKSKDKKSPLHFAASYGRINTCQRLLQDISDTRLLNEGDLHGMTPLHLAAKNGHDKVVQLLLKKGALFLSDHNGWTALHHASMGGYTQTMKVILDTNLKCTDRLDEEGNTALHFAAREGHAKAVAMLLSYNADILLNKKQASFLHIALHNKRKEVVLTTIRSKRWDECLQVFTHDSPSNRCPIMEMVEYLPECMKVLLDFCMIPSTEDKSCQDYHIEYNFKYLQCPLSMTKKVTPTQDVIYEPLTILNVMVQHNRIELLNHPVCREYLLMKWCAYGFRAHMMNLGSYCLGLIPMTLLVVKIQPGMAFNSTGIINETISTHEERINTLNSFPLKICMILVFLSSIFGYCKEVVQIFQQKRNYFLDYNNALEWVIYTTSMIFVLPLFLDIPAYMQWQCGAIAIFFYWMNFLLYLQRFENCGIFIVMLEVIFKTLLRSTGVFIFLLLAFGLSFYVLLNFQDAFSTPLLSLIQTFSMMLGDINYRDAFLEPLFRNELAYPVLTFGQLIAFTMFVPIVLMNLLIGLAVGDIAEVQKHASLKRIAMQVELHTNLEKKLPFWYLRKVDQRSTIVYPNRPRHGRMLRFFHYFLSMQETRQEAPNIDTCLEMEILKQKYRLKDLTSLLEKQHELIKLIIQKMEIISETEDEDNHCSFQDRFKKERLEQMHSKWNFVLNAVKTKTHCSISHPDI
Procedure, shortened: (§1)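 DRG neurons came from male Sprague–Dawley rats (100 g). Ganglia were digested in HBSS with collagenase 1A (2 mg/ml) and trypsin (1 mg/ml) for 35 min at 37 °C, dissociated through 23–25 G needles in medium with 10% FBS and 10% horse serum, then filtered and centrifuged. Neurons were loaded with Fura-2 AM for 40 min at 37 °C in HEPES buffer (pH 7.4). F340/F380 was recorded under acrolein with antagonist present. %inhibition is mean ± SEM from ≥20 neurons across three experiments; IC₅₀ comes from a variable-slope sigmoidal fit.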

[2] = target: Transient receptor potential cation channel subfamily A member 1 (Rattus norvegicus) (UniProt Q6RI86); assay: Antagonist activity at Sprague-Dawley rat TRPA1 expressed in rat DRG neurons assessed as inhibition of acrolein-induced calcium influx at 3 uM after 40 mins by fluorescence analysis; assay type: functional; procedure, shortened: as §1
[3] = target: T1, Transient receptor potential cation channel subfamily A member 1 (Homo sapiens, UniProt O75762); assay: Antagonist activity at human TRPA1 expressed in human IMR90 cells assessed as inhibition of acrolein-induced calcium influx at 30 uM after 40 mins by fluorescence analysis; assay type: functional, cell-based; details: IMR-90
T1 sequence (O75762 whole entry): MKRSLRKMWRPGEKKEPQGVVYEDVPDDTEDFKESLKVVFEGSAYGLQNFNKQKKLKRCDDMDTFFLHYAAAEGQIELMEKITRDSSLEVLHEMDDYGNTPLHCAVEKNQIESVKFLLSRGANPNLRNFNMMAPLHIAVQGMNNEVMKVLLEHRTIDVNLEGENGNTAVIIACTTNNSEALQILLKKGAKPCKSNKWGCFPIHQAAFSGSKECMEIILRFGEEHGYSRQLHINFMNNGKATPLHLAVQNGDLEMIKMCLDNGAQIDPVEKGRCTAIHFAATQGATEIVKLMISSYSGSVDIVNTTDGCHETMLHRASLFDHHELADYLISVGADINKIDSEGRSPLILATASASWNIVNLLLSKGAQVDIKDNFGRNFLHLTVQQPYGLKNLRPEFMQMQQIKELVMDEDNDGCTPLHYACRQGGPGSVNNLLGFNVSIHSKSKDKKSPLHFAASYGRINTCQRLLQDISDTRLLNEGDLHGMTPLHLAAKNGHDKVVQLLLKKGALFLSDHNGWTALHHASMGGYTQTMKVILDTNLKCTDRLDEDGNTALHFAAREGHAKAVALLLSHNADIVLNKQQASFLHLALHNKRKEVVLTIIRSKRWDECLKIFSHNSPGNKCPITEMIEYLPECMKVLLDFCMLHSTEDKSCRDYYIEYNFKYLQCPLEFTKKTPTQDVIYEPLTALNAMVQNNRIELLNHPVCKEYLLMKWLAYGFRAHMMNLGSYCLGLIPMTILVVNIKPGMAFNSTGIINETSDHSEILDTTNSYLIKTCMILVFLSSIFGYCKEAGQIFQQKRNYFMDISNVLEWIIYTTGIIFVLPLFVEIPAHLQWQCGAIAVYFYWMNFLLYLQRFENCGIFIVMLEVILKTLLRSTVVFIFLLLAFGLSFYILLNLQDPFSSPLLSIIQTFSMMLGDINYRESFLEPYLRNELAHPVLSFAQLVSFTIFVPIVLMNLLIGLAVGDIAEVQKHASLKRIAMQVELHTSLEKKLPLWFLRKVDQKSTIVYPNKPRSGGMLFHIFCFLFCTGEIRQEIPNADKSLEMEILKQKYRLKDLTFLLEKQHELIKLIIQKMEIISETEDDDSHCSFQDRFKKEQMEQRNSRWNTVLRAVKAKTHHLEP
Procedure, shortened: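 IMR90 fetal lung fibroblasts, which constitutively express human TRPA1, were grown in DMEM with 10% FBS and 2 mM L-glutamine at 37 °C under 5% CO₂, then plated on glass coverslips to 60% confluence. Cells were loaded with Fura-2 AM for 40 min at 37 °C in HEPES buffer (pH 7.4, 0.1% BSA). Single-cell F340/F380 ratio was recorded during acrolein challenge in the presence of antagonist. %inhibition is mean ± SEM from ≥25 cells across three experiments; IC₅₀ (with CI) comes from a variable-slope sigmoidal fit.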

[4] = target: Transient receptor potential cation channel subfamily A member 1 (Rattus norvegicus, UniProt Q6RI86); assay: (§2) Antagonist activity at Sprague-Dawley rat TRPA1 expressed in rat DRG neurons assessed as inhibition of acrolein-induced calcium influx after 40 mins by fluorescence analysis; assay type: functional; procedure, shortened: as §1
Transient receptor potential cation channel subfamily A member 1 (Rattus norvegicus, UniProt Q6RI86), sequence (Q6RI86 whole entry): as the sequence (Q6RI86 whole entry) above

[5] = target: Transient receptor potential cation channel subfamily V member 1 (Rattus norvegicus) (UniProt O35433); assay: Antagonist activity at Sprague-Dawley rat TRPV1 expressed in rat DRG neurons assessed as inhibition of capsaicin-induced calcium influx after 40 mins by fluorescence analysis; assay type: functional
Transient receptor potential cation channel subfamily V member 1 (Rattus norvegicus), sequence (O35433 whole entry): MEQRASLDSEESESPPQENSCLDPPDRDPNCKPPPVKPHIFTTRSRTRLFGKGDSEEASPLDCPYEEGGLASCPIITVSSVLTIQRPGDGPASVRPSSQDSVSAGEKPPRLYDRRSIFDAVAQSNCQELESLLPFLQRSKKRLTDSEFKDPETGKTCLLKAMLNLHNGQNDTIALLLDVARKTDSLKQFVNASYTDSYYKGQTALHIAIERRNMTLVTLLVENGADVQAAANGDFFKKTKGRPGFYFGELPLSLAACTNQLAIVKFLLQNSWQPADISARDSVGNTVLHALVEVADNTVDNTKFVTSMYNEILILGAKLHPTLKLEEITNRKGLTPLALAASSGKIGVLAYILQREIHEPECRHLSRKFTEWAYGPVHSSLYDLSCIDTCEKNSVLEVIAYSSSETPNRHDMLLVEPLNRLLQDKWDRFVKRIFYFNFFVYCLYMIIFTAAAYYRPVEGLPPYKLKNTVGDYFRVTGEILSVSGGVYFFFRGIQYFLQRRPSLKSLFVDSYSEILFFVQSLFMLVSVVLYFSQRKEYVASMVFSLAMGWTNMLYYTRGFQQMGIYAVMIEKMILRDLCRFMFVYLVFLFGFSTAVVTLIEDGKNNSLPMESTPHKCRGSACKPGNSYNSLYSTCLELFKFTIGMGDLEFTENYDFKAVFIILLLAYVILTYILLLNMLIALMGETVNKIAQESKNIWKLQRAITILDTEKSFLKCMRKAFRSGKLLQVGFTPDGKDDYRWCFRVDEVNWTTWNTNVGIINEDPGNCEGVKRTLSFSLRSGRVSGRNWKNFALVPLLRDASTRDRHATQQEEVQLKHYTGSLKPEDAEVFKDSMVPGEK

[6] = target: T1, Transient receptor potential cation channel subfamily A member 1; assay: Antagonist activity at human TRPA1 expressed in human IMR90 cells assessed as inhibition of acrolein-induced calcium influx at 3 uM after 40 mins by fluorescence analysis; assay type: functional, cell-based; details: IMR-90
[7] = target: T1, Transient receptor potential cation channel subfamily A member 1; assay: Antagonist activity at human TRPA1 expressed in human IMR90 cells assessed as inhibition of acrolein-induced calcium influx after 40 mins by fluorescence analysis
[8] = target: T1, Transient receptor potential cation channel subfamily A member 1; assay: Antagonist activity at human TRPA1 expressed in CHO cells assessed as inhibition of calcium influx; assay type: functional, cell-based
[9] = target: Transient receptor potential cation channel subfamily A member 1 (Rattus norvegicus) (UniProt Q6RI86); assay: as §2; assay type: functional; procedure, shortened: as §1
[10] = target: T1, Transient receptor potential cation channel subfamily A member 1; details: IMR-90, 1 uM

Row | Compound | inhibition [1] [%] | inhibition [2] [%] | inhibition [3] [%] | also measured
1 | Cn1c(=O)c2c(ccn2CC(=O)Nc2ccc(C(C)(C)C)cc2)n(C)c1=O | 95.8 | 10.7 |  | 
2 | Cn1c(=O)c2c(ccn2CC(=O)Nc2nc(-c3ccccc3)cs2)n(C)c1=O |  |  | < 50 | 
3 | Cn1c(=O)c2c(ccn2CC(=O)Nc2ccc(F)cc2F)n(C)c1=O |  |  | < 50 | 
4 | Cn1c(=O)c2c(ccn2CC(=O)NCc2ccccc2)n(C)c1=O |  |  | < 50 | 
5 | CC(C)c1ccc(NC(=O)Cn2cnc3c2c(=O)n(C)c(=O)n3C)cc1 | 99.8 | 80.7 | 97.5 | IC50 [4]: 2100 nM; inhibition [5]: inactive; inhibition [6]: 73.2%
6 | COc1ccc(NC(=O)Cn2ccc3c2c(=O)n(C)c(=O)n3C)cc1 |  |  | < 50 | 
7 | Cn1c(=O)c2c(ccn2CC(=O)Nc2ccc(F)c(F)c2)n(C)c1=O |  |  | < 50 | 
8 | Cn1c(=O)c2c(ccn2CC(=O)Nc2nc(-c3ccc(C(F)(F)F)cc3)cs2)n(C)c1=O | 80.2 | 58.3 |  | 
9 | COc1cccc(C2NC(=S)NC3=C2C(=O)c2ccccc23)c1 (centres undefined) | 99.5 | 40.2 | 98.8 | IC50 [4]: 3400 nM; inhibition [5]: inactive; inhibition [6]: 83.1%; IC50 [7]: 1500 nM; IC50 [8]: 128 nM
10 | CCCCc1ccc(NC(=O)Cn2ccc3c2c(=O)n(C)c(=O)n3C)cc1 | 97.1 | 94.4 | 99 | inhibition [6]: 93.5%; IC50 [7]: 1100 nM
11 | Cn1c(=O)c2c(ccn2CC(=O)Nc2ccc(S(=O)(=O)NCc3ccccc3)cc2)n(C)c1=O |  |  | < 50 | 
12 | CCCCCCc1ccc(NC(=O)Cn2ccc3c2c(=O)n(C)c(=O)n3C)cc1 | 93.3 | 35.5 |  | 
13 | Cn1c(=O)c2c(ccn2CC(=O)Nc2cccc(I)c2)n(C)c1=O |  |  | < 50 | 
14 | Cn1c(=O)c2c(ccn2CC(=O)Nc2ccc(SC(F)(F)F)cc2)n(C)c1=O |  |  | < 50 | 
15 | CC(=C\c1ccc(Cl)cc1)/C(C)=N/O [AP18 5] | 90.1 | 45.2 | 98.9 | IC50 [4]: 3400 nM; inhibition [5]: inactive; inhibition [6]: 69.1%; IC50 [7]: 2200 nM
16 | Cn1c(=O)c2c(ccn2CC(=O)Nc2ccc(I)cc2)n(C)c1=O | 85.4 | 12.4 |  | 

Row | Compound | inhibition [1] [%] | inhibition [2] [%] | inhibition [3] [%] | also measured
17 | CC(C)c1ccc(NC(=O)Cn2ccc3c2c(=O)n(C)c(=O)n3C)cc1 |  |  | < 50 | 
18 | CCN(CC)S(=O)(=O)c1ccc(NC(=O)Cn2ccc3c2c(=O)n(C)c(=O)n3C)cc1 |  |  | < 50 | 
19 | Cn1c(=O)c2c(ccn2CC(=O)Nc2ccc(OC(F)(F)F)cc2)n(C)c1=O | 99.5 | 36.8 |  | 
20 | Cn1c(=O)c2c(ccn2CC(=O)NCCCc2ccccc2)n(C)c1=O |  |  | < 50 | 
21 | Cc1ccc(CNC(=O)Cn2ccc3c2c(=O)n(C)c(=O)n3C)cc1 |  |  | < 50 | 
22 | Cn1c(=O)c2c(ccn2CC(=O)Nc2nc(-c3ccc(F)cc3)cs2)n(C)c1=O | 99.2 | 3.6 | 82.8 | inhibition [6]: 47.9%; IC50 [7]: 4100 nM
23 | Cn1c(=O)c2c(ccn2CC(=O)NCCc2ccccc2)n(C)c1=O |  |  | < 50 | 
24 | Cn1c(=O)c2c(ccn2CC(=O)Nc2nc(-c3ccc(F)c(C(F)(F)F)c3)cs2)n(C)c1=O | 99.6 | 80.6 | 99.3 | inhibition [9]: Dose-dependent effect; IC50 [4]: 1300 nM; inhibition [5]: inactive; inhibition [6]: 76.1%; IC50 [7]: 1300 nM
25 | Cn1c(=O)c2c(ccn2CC(=O)Nc2nc(-c3ccc(I)cc3)cs2)n(C)c1=O |  |  | < 50 | 
26 | CCCCCCc1ccc(-c2csc(NC(=O)Cn3ccc4c3c(=O)n(C)c(=O)n4C)n2)cc1 | 99.4 | 92.4 |  | 
27 | Cn1c(=O)c2c(ccn2CC(=O)Nc2ccc(C(F)(F)F)cc2)n(C)c1=O | 99.7 | 58.8 | 99.1 | inhibition [9]: Dose-dependent effect; IC50 [4]: 2800 nM; inhibition [5]: inactive; inhibition [10]: 88.7%; inhibition [6]: 99%; IC50 [7]: 400 nM
28 | Cn1c(=O)c2c(ccn2CC(=O)Nc2ccc(C3CCCCC3)cc2)n(C)c1=O |  |  | < 50 | 
29 | Cn1c(=O)c2c(ccn2CC(=O)Nc2ccc(Cl)cc2)n(C)c1=O |  |  | < 50 | 
30 | CN(C(=O)Cn1ccc2c1c(=O)n(C)c(=O)n2C)c1ccc(F)cc1 |  |  | < 50 | 
31 | Cn1c(=O)c2c(ccn2CC(=O)NC23CC4CC(CC(C4)C2)C3)n(C)c1=O |  |  | < 50 | 
32 | Cn1c(=O)c2c(ccn2CC(=O)Nc2ccc(N3CCOCC3)cc2)n(C)c1=O |  |  | < 50 | 
